Cneo AK release: Cryptococcus neoformans cell lysis inducers, primary screen, AK release luminescence, single concentration; C. neoformans lysis, adenylate kinase release luminescence, 4 h; normalised: neutral wells 0, clomiphene wells 100; lysis activity, % at 15 µM; hit rate 0.2% among 360,000;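 active = mean lysis activity across replicates of at least 80%, whatever share of replicates individually reach that level; inactive = mean lysis activity below 80%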
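Test system: log-phase Cryptococcus neoformans yeast cells. Input: 5 × 10^6 yeast cells/mL. Medium: fresh YPD growth medium. Doses: single dose. Incubation: static 4 h at 37 °C with compound, 1 h detection. Measured by: luminescent adenylate kinase detection reagent. Read-out: signal increase indicating cell lysis. Benchmarks: Clomiphene.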
rRNA inh HTS: reduced GFP signal of wild-type E. coli, primary screen, bacterial rRNA inhibitor project, GFP/RFP fluorescence, OD600, single point; E. coli WT GFP vs humanized-ribosome RFP mutants, 24 h; hits give low values; DMSO median 0, no signal -100; GFP signal change (wild-type ribosome), % (test concentration not listed); hit rate 1.6% among 350,000; AID 720706, 2013;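 active = significant combined selectivity score with lowered wild-type GFP, culture density cut under 30%, mutant RFP and density less affected; inactive = any of these conditions unmet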
E-sel inducer: E-selectin induction in HUVECs, primary screen, imaging, HUVEC, immunofluorescence imaging, single point. hit rate 0.37% among 260,000. AID 686992, 2013. activation, % at 7.58 µM. P16581. normalized: neutral wells 0, TNF-alpha wells 100;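 active = mean E-selectin-positive cell signal at least 10% of the positive control, reached in at least 60% of replicates, without over 20% cell loss; inconclusive = no rule given, readout overlaps actives, possibly toxicity-flagged; inactive = the rest, including those meeting only one limit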
Target sequence (P16581 whole entry, looked up): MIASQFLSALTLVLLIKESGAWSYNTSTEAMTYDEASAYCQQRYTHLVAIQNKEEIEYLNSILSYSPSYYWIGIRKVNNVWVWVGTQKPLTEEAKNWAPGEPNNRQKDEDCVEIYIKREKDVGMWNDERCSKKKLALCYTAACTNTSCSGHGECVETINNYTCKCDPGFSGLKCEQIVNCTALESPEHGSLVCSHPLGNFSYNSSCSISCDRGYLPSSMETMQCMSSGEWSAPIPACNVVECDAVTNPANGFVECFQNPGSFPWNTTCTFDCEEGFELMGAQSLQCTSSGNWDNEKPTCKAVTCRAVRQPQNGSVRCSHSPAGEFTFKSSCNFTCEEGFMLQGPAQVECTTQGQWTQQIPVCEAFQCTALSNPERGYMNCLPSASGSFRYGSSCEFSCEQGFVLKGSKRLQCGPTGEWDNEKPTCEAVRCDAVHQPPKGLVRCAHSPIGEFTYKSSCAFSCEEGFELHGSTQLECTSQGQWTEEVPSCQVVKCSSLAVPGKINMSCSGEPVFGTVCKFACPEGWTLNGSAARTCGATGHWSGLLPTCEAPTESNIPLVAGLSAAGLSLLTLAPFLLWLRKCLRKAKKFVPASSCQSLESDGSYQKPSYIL
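Assay system: HUVEC, human umbilical vein endothelial cells / Amount: 3,000 HUVEC/well / Controls: TNF-alpha positive control, DMSO neutral control / Compound dosing: single concentration / Medium: EGM-2 over gelatin coat / Evaluation: percent E-selectin-positive cells / Signal: immunofluorescence imaging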
DENV2 CPE: inhibitors of DENV2 cytopathic effect, primary screen, cell-based, plate reader, single concentration | DENV2-infected cells, cytopathic effect rescue | CPE inhibition, % at 9.99 µM | hit rate 1.7% among 350,000; in the data active = CPE inhibition above about 20%, passing the limit was not always enough; inconclusive = no clear call, values can overlap the other calls; tested in BHK-21 cells;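 note: 0% = median of neutral control wells and 100% = median of positive control wells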
miR-122 sensor: miR-122 Renilla sensor signal increase in Huh7, primary screen, miR-122 inhibitor project, cell-based, single point, plate reader; Huh7 miR-122 Renilla luciferase sensor, 48 h; neutral wells = 0, positive control = 100; activation (reporter increase), % at 12.5 µM; hit rate 0.3% among 340,000; AID 602342, 2012;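 active = mean replicate activation score at least 90 and every replicate individually at or above 90; inconclusive = only one of the two criteria met; inactive = neither criterion met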;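 note: higher luciferase means less miR-122 activity so hits act as miR-122 inhibitors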
Active calls of the source: *; ? = inconclusive; . = not tested or not shown; [ ] = dose if it differs, or a comment. Shown are actives, neighbours in structure and some others; about 3.1% of the full set was active somewhere.

SMILES	Cneo AK release	rRNA inh HTS	E-sel inducer	DENV2 CPE	miR-122 sensor
Cc1nc2ccc(NS(=O)(=O)c3c(C)c(C)cc(C)c3C)cc2s1	-1	.	.	.	125*
C[C@@H]1CCCCO[C@@H](CN(C)C(=O)Nc2cccc3ccccc23)[C@@H](C)CN([C@@H](C)CO)C(=O)c2cc(NC(=O)Nc3cccc4ccccc34)ccc2O1	-2	7	0	-13	6[16.7 µM]
Cc1ccccc1S(=O)(=O)N1C[C@H]2[C@@H](c3ccccc31)[C@@H](CO)N2C(=O)CC1CC1	4	-7	0	3	67[16.7 µM]
CC(NC(=O)c1cccc(S(=O)(=O)N2CCN(Cc3ccccc3)CC2)c1)c1ccc(Br)cc1 (stereo not drawn)	-4	7	0	25*	.
COc1ccc(C#Cc2ccc([C@H]3[C@@H](CO)N4CCCCN(Cc5ccccc5F)C[C@H]34)cc2)cc1	15	-54	0	-34	-24[16.7 µM]
CN1OC[C@@H]2CN(Cc3ccccc3)[C@H](c3ccc(-n4ccnc4)cc3)C[C@@H]21	-2	-32*	-7	9	-4
CC=Cc1ccc2n(c1=O)C[C@H]1[C@H](CO)[C@@H](C(=O)N3CCc4ccccc4C3)N(C(=O)C3CCC3)[C@@H]21 (mixture of isomers)	53	-2	0	62*	5[16.7 µM]
COc1cc(NC(=O)CSc2c3c(nc4ccccc24)CCC3)cc(OC)c1OC	-2	-2	-1	70*	-8
O=C(C1CCCN(S(=O)(=O)c2cccnc2)C1)N1CCN(c2ccccn2)CC1 (stereo not drawn)	-2	-1	.	87*	-6
CNC[C@H]1Oc2c(NC(=O)c3ccc(-c4nccs4)cc3)cccc2C(=O)N([C@H](C)CO)C[C@H]1C	-2	2	0	41*	0[16.7 µM]
Cc1ccc(CN2CCSc3ccc(C(=O)NCc4cccnc4)cc32)cc1	-1	.	.	.	155*
CC1=NN(c2ccccc2)C(=O)C1N=Nc1ccccc1 (stereo not drawn)	.	-1	60*	-3	.
C[C@@H]1CCCCO[C@@H](CN(C)CC2CCCCC2)[C@@H](C)CN([C@@H](C)CO)C(=O)c2cc(NC(=O)NC3CCCCC3)ccc2O1	-1	-9	1	-10	3[16.7 µM]
CC1CCCC(NC(=O)CSc2ccc(F)cc2)C1C (stereo not drawn)	-1	8	2	19	.
C[C@@H]1CN([C@@H](C)CO)C(=O)c2cccc(NS(=O)(=O)c3ccc(Cl)cc3)c2O[C@@H]1CN(C)Cc1ccc(C(=O)Nc2ccccc2N)cc1	3	1	24	3	129*[16.7 µM]
Cc1noc(C)c1S(=O)(=O)Nc1ccc2c(c1)C(=O)N([C@@H](C)CO)C[C@H](C)[C@H](CN(C)Cc1ccc3c(c1)OCO3)OCCCC[C@H](C)O2	3	-2	0	46*	3[16.7 µM]
N#CC1(NC(=O)CSc2nc3ccc([N+](=O)[O-])cc3s2)CCCCC1	.	-17*	-2	-2	.
CNC(=O)COC(=O)c1cc(-c2ccccc2)nn1-c1ccccc1	0	-27*	0	4	-1
CCCc1ccc(OCC(O)CN2CCN(c3ccccc3)CC2)cc1 (stereo not drawn)	-1	-9	0	12	-4
CCN(C(=O)c1cnc(OC)cc1C(F)(F)F)c1ccc(Cl)cc1	-2	.	.	-1	9
CCn1c(=S)sc2c(=O)n(CC(=O)Nc3ccccc3)c(C)nc21	6	3	0	17	-5
CCn1c(-c2sc(-c3ccccc3)nc2C)n[nH]c1=S	.	-30*	.	3	.
C[C@@H]1CN([C@H](C)CO)C(=O)Cc2cc(NS(=O)(=O)c3ccc(Cl)cc3)ccc2O[C@@H]1CN(C)C(=O)Nc1ccc2c(c1)OCO2	.	-2	0	.	-7[16.7 µM]
CC(=O)N(C)C[C@H]1Oc2ncc(C#CC(C)(C)O)cc2C(=O)N([C@@H](C)CO)C[C@H]1C	2	7	0	-10	-6[16.7 µM]
COCC(=O)N1[C@H](CO)[C@@H]2c3ccccc3N(C(=O)c3cccc(OC)c3)C[C@@H]21	-4	-1	0	-2	4[16.7 µM]
C[C@@H]1CCCCO[C@H](CN(C)C)[C@@H](C)CN([C@H](C)CO)C(=O)c2cc(NS(=O)(=O)c3cccs3)ccc2O1	14	3	0	-10	11[16.7 µM]
CC(=O)OC1CCC2C3CCC4=CC(=O)CCC4(C)C3CCC2(C)[C@]1(C)O (stereo partly drawn)	0	1	0	106*	.
O=C(Nc1ccc2c(c1)OCO2)N[C@H]1CC[C@@H](CC(=O)N2CCN(c3ccccc3)CC2)O[C@@H]1CO	-7	-4	0	9	.

Screening data deposited in PubChem BioAssay by Broad Institute.
